Active and inactive are the calls of the source. The calls are words filed in the database; no cut-off is given here.
Columns and labels:
Trypanosoma cruzi = assay: Antitrypanosomal activity against Trypanosoma cruzi Tulahuen at 50 ug/mL by beta-galactosidase assay; assay type: functional, organism-based
Procedure, shortened: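 A transgenic T. cruzi expressing β-galactosidase (Tulahuen strain, clone C4) was used. Growth of the intracellular stage was read from cleavage of the colorimetric substrate chlorophenol red-β-D-galactoside. Compounds tested at 50 µg/mL.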

Leishmania mexicana = assay: Antileishmanial activity against Leishmania mexicana WHO-MOHM/B2/82/BELZ promastigote at 40 ug/mL by XTT assay; assay type: functional, organism-based
Procedure, shortened: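 Promastigotes of L. mexicana (WHO-MOHM/B2/82/BELZ), cultured by established protocols, in a colorimetric growth assay; read-out is reduction of the tetrazolium salt XTT to a water-soluble formazan. Compounds tested at 40 µg/mL.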

Vero = assay: Cytotoxicity against african green monkey Vero cells after 4 hrs by MTT assay; assay type: cell-based; conditions: Chlorocebus sabaeus
Plasmodium falciparum = assay: Antiplasmodial activity against chloroquine-resistant Plasmodium falciparum W2; assay type: functional, organism-based

Row | SMILES | Activity (Trypanosoma cruzi) | Activity (Leishmania mexicana) | IC50 (Vero) [µM] | IC50 (Plasmodium falciparum) [µM]
1 | CC(=O)OC[C@@H]1O[C@@H](Oc2c(-c3cc(O)c(O)c(O)c3)oc3cc(O)cc(O)c3c2=O)[C@H](O)[C@H]1OC(C)=O | inactive | inactive | 456 | 
2 | O=C(Oc1cc(O)cc2oc(-c3ccc(O)c(O)c3)c(O[C@@H]3O[C@@H](CO)[C@H](O)[C@H]3O)c(=O)c12)c1cc(O)c(O)c(O)c1 | inactive | inactive | 86.5 | 14.5
3 | O=c1c(O[C@@H]2O[C@@H](CO)[C@H](O)[C@H]2O)c(-c2cc(O)c(O)c(O)c2)oc2cc(O)cc(O)c12 | inactive | inactive |  | 27.8
4 | CC(=O)O[C@@H]1[C@@H](O)[C@H](Oc2c(-c3cc(O)c(O)c(O)c3)oc3cc(O)cc(O)c3c2=O)O[C@H]1CO | inactive | inactive |  | 
5 | Oc1cc(O)c2c(c1)O[C@H](c1ccc(O)c(O)c1)[C@H](O)C2 [(-)-EPICATECHIN] |  |  | 184 | > 50
